Results on 20 compounds are retold here after ChEMBL document CHEMBL1275315, “Synthesis, antioxidant activities and urease inhibition of some new 1,2,4-triazole and 1,3,4-thiadiazole derivatives” (Eur J Med Chem, 2010).

Test [1] in a line: Antioxidant activity assessed as Superoxide anion radical scavenging activity in cell-free system. The format is functional. A digest of the protocol:
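NADH–NBT–PMS system in 0.1 M phosphate buffer, pH 7.4, with sample added from a 1 mM DMSO stock; other reagents made up in buffer. Run at room temperature. Superoxide followed as blue formazan formation at 560 nm.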

For test [2], the target named is Urease (Canavalia ensiformis) (UniProt P07374). Kind of test: (§1) Inhibition of jack bean urease assessed as ammonia production after 15 mins by indophenol method. Further details: inhibition: concentration or dose not given beside the values. The method in brief: (§2)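 Jack bean urease preincubated with test sample at 30 °C for 15 min in buffer containing 100 mM urea, pH 6.8. Ammonia measured by the indophenol method, using phenol reagent (1% w/v phenol, 0.005% w/v sodium nitroprusside) and alkali reagent (0.5% w/v NaOH, 0.1% active chloride NaOCl). Absorbance at 630 nm read after 50 min. Run in triplicate; % inhibition calculated from OD test/OD control; thiourea as standard.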
Chain of Urease (Canavalia ensiformis) (P07374 whole entry, looked up): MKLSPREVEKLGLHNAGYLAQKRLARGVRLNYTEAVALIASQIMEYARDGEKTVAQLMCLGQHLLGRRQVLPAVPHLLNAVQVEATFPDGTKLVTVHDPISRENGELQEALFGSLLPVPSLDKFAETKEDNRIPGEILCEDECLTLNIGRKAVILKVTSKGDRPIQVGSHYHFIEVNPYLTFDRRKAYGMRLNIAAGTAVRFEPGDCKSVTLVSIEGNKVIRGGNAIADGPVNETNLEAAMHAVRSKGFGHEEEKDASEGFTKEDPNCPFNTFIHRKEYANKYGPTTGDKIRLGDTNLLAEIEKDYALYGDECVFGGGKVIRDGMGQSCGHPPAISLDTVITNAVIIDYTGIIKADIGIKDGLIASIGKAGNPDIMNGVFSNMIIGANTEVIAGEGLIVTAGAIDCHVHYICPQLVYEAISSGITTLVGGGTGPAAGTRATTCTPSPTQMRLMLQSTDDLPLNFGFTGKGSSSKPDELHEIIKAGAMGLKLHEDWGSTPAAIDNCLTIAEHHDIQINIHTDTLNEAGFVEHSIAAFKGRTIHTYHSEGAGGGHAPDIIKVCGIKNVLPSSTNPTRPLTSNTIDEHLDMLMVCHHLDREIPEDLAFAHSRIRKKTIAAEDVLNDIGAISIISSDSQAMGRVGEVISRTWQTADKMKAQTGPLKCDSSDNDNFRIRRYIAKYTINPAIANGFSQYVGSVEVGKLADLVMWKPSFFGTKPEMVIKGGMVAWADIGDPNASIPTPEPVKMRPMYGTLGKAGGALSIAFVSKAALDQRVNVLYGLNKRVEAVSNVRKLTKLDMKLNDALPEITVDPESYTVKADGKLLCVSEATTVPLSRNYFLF

For test [3], the system named is Radical scavenging activity. The test is described as follows: Antioxidant activity assessed as DPPH free radical scavenging activity in cell-free system after 30 mins. It counts as functional. A digest of the protocol: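 Compound dissolved in DMSO and DPPH in ethanol. Decrease in absorbance read at 515 nm after incubation. Percent radical scavenging calculated relative to a DMSO-treated control.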

The target in another test is Urease (Canavalia ensiformis, UniProt P07374). Described as §1. A digest of the protocol: as §2
Chain of Urease (P07374 whole entry): as the sequence (P07374 whole entry, looked up) above

A word on the IC50: it is the concentration that gives 50% inhibition. Broadly, the inhibition is the drop in the measured response relative to a control, in per cent. The IC10 is the point of the concentration-response curve where the effect stands at 10%.

For `Cc1ccc(Nc2nnc(-c3cccc(Cl)c3)s2)c(C)c1`, the IC50 in test [1] was found to be 124 µM. Also, the inhibition in test [2] stood at 12.4%.
In the case of `NC(N)=S`, the concentration for an effect of 10% (IC10) in test [2] amounted to 21 µM.
As for `Cc1cccc(C)c1-n1c(-c2ccc(Cl)cc2)n[nH]c1=S`, the inhibition in test [2] turned out to be 7.5%.
As to `CCCOC(=O)c1cc(O)c(O)c(O)c1` [PROPYL GALLATE], the IC50 in test [1] stood at 106 µM; in test [3], 30.5 µM.
With `Cc1cccc(C)c1-n1c(-c2ccccc2Cl)n[nH]c1=S`, the inhibition in test [2] came out at 48.3%.
Still for that read-out and setting: under `Cc1ccccc1-c1n[nH]c(=S)n1-c1cccc(C)c1C` stands 43.4%.
With `Cc1cccc(C)c1-n1c(-c2cccc(Cl)c2)n[nH]c1=S`, the inhibition in test [2] was found to be 64.8%. The IC50 on Urease was found to be 357 µM.
With `Cc1ccc(-c2nnc(Nc3c(C)cccc3C)s2)cc1`, the inhibition in test [2] is 27.1%.
On to `Cc1cccc(C)c1Nc1nnc(-c2ccc(Cl)cc2)s1`, for which the IC50 in test [1] was found to be 255 µM; in test [3] it was 320 µM; on Urease, 215 µM. Further, in test [2], the inhibition was 91.1%.
Take `Cc1cccc(C)c1Nc1nnc(-c2ccccc2Cl)s1`: the inhibition in test [2] stood at 82.8%. Moreover, the IC50 at Urease is 313 µM.
For the compound `Cc1ccc(Nc2nnc(-c3ccc([N+](=O)[O-])cc3)s2)c(C)c1`, the IC50 in test [1] is 94.8 µM. In addition, the inhibition in test [2] came to 7.2%.
In the case of `Cc1cccc(-n2c(-c3ccccc3)n[nH]c2=S)c1C`, the inhibition in test [2] is 93.4%. Besides, the IC50 at Urease was found to be 86 µM.
Consider `Cc1cccc(Nc2nnc(-c3ccc(Cl)cc3)s2)c1C`, for which the IC50 in test [1] was 139 µM; at Urease, 484 µM. Also, the inhibition in test [2] stood at 52.8%.
For `Cc1cccc(-n2c(-c3ccc(Cl)cc3)n[nH]c2=S)c1C`, in test [2], the inhibition worked out at 48.3%.
Same read-out and setting: under `Cc1ccc(-c2n[nH]c(=S)n2-c2c(C)cccc2C)cc1` stands 6.8%.
As for `Cc1ccc(-n2c(-c3cccc(Cl)c3)n[nH]c2=S)c(C)c1`, the inhibition in test [2] turned out to be 53.1%. Further, the concentration for half-maximal inhibition (IC50) at Urease came to 460 µM.
The matching figures for `Cc1cccc(Nc2nnc(-c3ccccc3)s2)c1C`: 56.8% and 426 µM.
As for `Cc1ccc(-n2c(-c3ccc(Cl)cc3)n[nH]c2=S)c(C)c1`, the concentration for half-maximal inhibition (IC50) came out at 292 µM in test [3] and 171 µM on Urease. Moreover, the inhibition in test [2] is 88.6%.
Turning to `Cc1ccc(Nc2nnc(-c3cccc([N+](=O)[O-])c3)s2)c(C)c1`, the 50% inhibitory concentration (IC50) is 131 µM in test [1] and 398 µM on Urease. In test [2], the inhibition amounted to 73.4%.
For the compound `Cc1ccc(-n2c(-c3cccc([N+](=O)[O-])c3)n[nH]c2=S)c(C)c1`, the IC50 in test [3] was determined as 242 µM; at Urease, 45.6 µM. In test [2], the inhibition came to 97%.
